Tests used:
Type in all cases: functional, organism-based
[1] = system: Human betaherpesvirus 5; experiment: Antiviral activity against Human CMV T2296 in MRC5 cells by PRA; details: Human betaherpesvirus 5, T2296, MRC5
Method in brief: (§1)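 Plaque reduction in human lung MRC-5 fibroblasts, 80 to 100% confluent, infected with 50 PFU cell-free virus. Plates centrifuged 600 × g for 30 min, then 1 h at 37°C, 5% CO2. Inoculum removed; grown in duplicate with 0.625–160 μM GCV, 6.25–1,600 μM FOS or 0.0625–16 μM CDV in 0.8% carboxymethyl cellulose medium. Plaques counted at 7 days for IC50. Repeated 8–11 times; mean and SD.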

[2] = system: Human betaherpesvirus 5; experiment: Antiviral activity against Human CMV T2241 in HFF cells by SEAP assay; details: Human betaherpesvirus 5, T2241, HFF
Method in brief: (§2)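 Cell-free stocks of AD169-derived recombinant viruses were inoculated at MOI 0.01 to 0.03 onto human foreskin fibroblasts. Cultures were grown without drug or with twofold increasing concentrations of GCV, FOS or CDV for 7 days. Supernatant SEAP activity was then measured. IC50 was derived by linear regression. Values are means and standard deviations of 7 to 23 replicate experiments.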

[3] = system: Human betaherpesvirus 5; experiment: Antiviral activity against Human CMV T2233 in HFF cells by SEAP assay; details: Human betaherpesvirus 5, T2233, HFF; method in brief: as §2
[4] = system: Human betaherpesvirus 5; experiment: Antiviral activity against Human CMV T2291 in HFF cells by SEAP assay; details: Human betaherpesvirus 5, T2291, HFF; method in brief: as §2
[5] = system: Human betaherpesvirus 5; experiment: Antiviral activity against Human CMV T2311 in HFF cells by PRA; details: Human betaherpesvirus 5, T2311, HFF
[6] = system: Human betaherpesvirus 5; experiment: Antiviral activity against Human CMV T2293 in HFF cells by SEAP assay; details: Human betaherpesvirus 5, T2293, HFF; method in brief: as §2
[7] = system: Human betaherpesvirus 5; experiment: Antiviral activity against Human CMV T2293 in HFF cells by PRA; details: Human betaherpesvirus 5, T2293, HFF
[8] = system: Human betaherpesvirus 5; experiment: Antiviral activity against Human CMV AD169 in HFF cells by PRA; details: Human betaherpesvirus 5, AD169, HFF
[9] = system: Human betaherpesvirus 5; experiment: Antiviral activity against Human CMV Towne in MRC5 cells by PRA; details: Human betaherpesvirus 5, Towne; method in brief: as §1
[10] = system: Human betaherpesvirus 5; experiment: Antiviral activity against Human CMV T2287 in MRC5 cells by PRA; details: Human betaherpesvirus 5, T2287, MRC5; method in brief: as §1
[11] = system: Human betaherpesvirus 5; experiment: Antiviral activity against Human CMV T2291 in HFF cells by PRA; details: Human betaherpesvirus 5, T2291, HFF
[12] = system: Human betaherpesvirus 5; experiment: Antiviral activity against Human CMV T2311 in HFF cells by SEAP assay; details: Human betaherpesvirus 5, T2311, HFF; method in brief: as §2
[13] = system: Human betaherpesvirus 5; experiment: Antiviral activity against Human CMV T2211 in HFF cells by SEAP assay; details: Human betaherpesvirus 5, T2211, HFF; method in brief: as §2

Row | SMILES | IC50 [1] [µM] | IC50 [2] [µM] | IC50 [3] [µM] | IC50 [4] [µM] | IC50 [5] [µM] | IC50 [6] [µM] | IC50 [7] [µM] | IC50 [8] [µM] | IC50 [9] [µM] | IC50 [10] [µM] | IC50 [11] [µM] | IC50 [12] [µM] | IC50 [13] [µM]
1 | Nc1ccn(C[C@@H](CO)OCP(=O)(O)O)c(=O)n1 [CIDOFOVIR] | 0.6 | 0.3 | 0.3 | 0.7 | 8.9 | 5.2 | 4.9 | 0.9 | 0.3 | 1.8 | 3.3 | 4.7 | 0.2
2 | O=C(O)P(=O)(O)O [FOSCARNET] | 63.4 | 42 | 45 | 274 | 732 | 32 | 122 | 78 | 62.8 | 486 | 431 | 308 | 41
3 | Nc1nc2c(ncn2COC(CO)CO)c(=O)[nH]1 [GANCICLOVIR] | 5.4 | 1.4 | 1.4 | 7.1 | 12.4 | 5.6 | 10 | 1.9 | 4.9 | 30.1 | 4.1 | 30.2 | 

Reference: ChEMBL document CHEMBL1142135, “Multidrug resistance conferred by novel DNA polymerase mutations in human cytomegalovirus isolates” (Antimicrob Agents Chemother, 2007)
